Where two headings read alike, the source gives them in different places. No end group written: not given here.
T1: N1P1 (NHERF1 PDZ domain 1) (Homo sapiens, UniProt O14745)
T1 sequence (O14745 14-94 limits assumed): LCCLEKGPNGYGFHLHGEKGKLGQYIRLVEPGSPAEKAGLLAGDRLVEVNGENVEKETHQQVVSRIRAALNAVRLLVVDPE

T2: N1P2 (NHERF1 PDZ domain 2) (Homo sapiens, UniProt O14745)
T2 sequence (O14745 154-234 limits assumed): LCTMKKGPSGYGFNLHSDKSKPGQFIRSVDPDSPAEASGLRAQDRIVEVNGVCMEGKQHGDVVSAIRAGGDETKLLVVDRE

T3: F*-iCAL36
T3 chain: fluorescein-ANSRWPTSII

T4: SSR510 (Homo sapiens)
T4 chain: ANGLMQTSKL

T5: iCAL3610
T5 chain: ANSRWPTSII

T6: SSR56 (Homo sapiens, N-terminal cysteine on peptide)
T6 chain: MQTSKL

T7: iCAL366 (N-terminal cysteine on peptide)
T7 chain: WPTSII

T8: iCAL368
T8 chain: SRWPTSII

T9: iCAL056 (N-terminal cysteine on peptide)
T9 chain: MQTSKI

T10: iCAL356 (N-terminal cysteine on peptide)
T10 chain: WQTSII

T11: iCAL066 (N-terminal cysteine on peptide)
T11 chain: MQTSII

T12: CFTR10 (Homo sapiens)
T12 chain: TEEEVQDTRL


How the values were obtained:
[1] = biological target: T1, N1P1 (NHERF1 PDZ domain 1); assay: Fluorescence polarization; assay type: binding
In short: (§1)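 Test peptides were assayed by fluorescence polarization inhibition for binding to the isolated PDZ domain; the same format was applied across the five CFTR-associated PDZ domains.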

[2] = biological target: T2, N1P2 (NHERF1 PDZ domain 2); assay: Fluorescence polarization; assay type: binding
In short: as §1

[3] = biological target: N2P1 (NHERF2 PDZ domain 1) (Homo sapiens, UniProt Q15599); assay: Fluorescence polarization; assay type: binding
[4] = biological target: N2P2 (NHERF2 PDZ domain 2) (Homo sapiens, UniProt Q15599); assay: Fluorescence polarization; assay type: binding
[5] = biological target: T3, F*-iCAL36; assay: fluorescence polarization
[6] = biological target: T4, SSR510; assay: fluorescence polarization competition
[7] = biological target: T5, iCAL3610; assay: fluorescence polarization competition
[8] = biological target: T6, SSR56; assay: fluorescence polarization competition
[9] = biological target: T7, iCAL366; assay: fluorescence polarization competition
[10] = biological target: T8, iCAL368; assay: fluorescence polarization competition
[11] = biological target: T9, iCAL056; assay: fluorescence polarization competition
[12] = biological target: T10, iCAL356; assay: fluorescence polarization competition
[13] = biological target: T11, iCAL066; assay: fluorescence polarization competition
[14] = biological target: T12, CFTR10; assay: fluorescence polarization competition

| Molecule | Ki ([1]; SD) [µM] | Ki ([2]; SD) [µM] | Ki ([3]; SD) [µM] | Ki ([4]; SD) [µM] | Ki [1] [µM] | Ki [2] [µM] | Ki [3] [µM] | Ki [4] [µM] | Kd [5] [µM] | Ki [6] [µM] | Ki [7] [µM] | Ki [8] [µM] | Ki [9] [µM] | Ki [10] [µM] | Ki [11] [µM] | Ki [12] [µM] | Ki [13] [µM] | Ki [14] [µM] |
| --- | --- | --- | --- | --- | --- | --- | --- | --- | --- | --- | --- | --- | --- | --- | --- | --- | --- | --- |
| CSCC[C@H](NC(=O)[C@H](CC(C)C)NC(=O)CNC(=O)[C@H](CC(N)=O)NC(=O)[C@H](C)N)C(=O)N[C@@H](CCC(N)=O)C(=O)N[C@H](C(=O)N[C@@H](CO)C(=O)N[C@@H](CCCCN)C(=O)N[C@@H](CC(C)C)C(=O)O)[C@@H](C)O [SSR5_10, reference compound] | 24.5 ± 1.9 | 130 ± 48 | 38.6 ± 7.7 | 19.8 ± 2.7 |  |  |  |  |  |  |  |  |  |  |  |  |  |  |
| CC[C@H](C)[C@H](NC(=O)[C@@H](NC(=O)[C@H](CO)NC(=O)[C@@H](NC(=O)[C@@H]1CCCN1C(=O)[C@H](Cc1c[nH]c2ccccc12)NC(=O)[C@H](CCCNC(=N)N)NC(=O)[C@H](CO)NC(=O)[C@H](CC(N)=O)NC(=O)[C@H](C)N)[C@@H](C)O)[C@@H](C)CC)C(=O)O [iCAL36_10] |  |  |  |  | > 5000 | > 5000 | > 5000 | > 3000 |  |  |  |  |  |  |  |  |  |  |
| CC(C)C[C@H](NC(=O)[C@H](CCCNC(=N)N)NC(=O)[C@@H](NC(=O)[C@H](CC(=O)O)NC(=O)[C@H](CCC(N)=O)NC(=O)[C@@H](NC(=O)[C@H](CCC(=O)O)NC(=O)[C@H](CCC(=O)O)NC(=O)[C@H](CCC(=O)O)NC(=O)[C@@H](N)[C@@H](C)O)C(C)C)[C@@H](C)O)C(=O)O [CFTR10, reference compound] | 0.45 ± 0.02 | 1.9 ± 0.1 |  |  |  |  |  |  |  |  |  |  |  |  |  |  |  |  |
| SRWPTSII [iCAL36_8] |  |  | 516 ± 183 | 433 ± 154 | > 5000 | > 5000 |  |  |  |  |  |  |  |  |  |  |  |  |
| NHERF2 PDZ1 (protein) RPRLCRLVRGEQGYGFHLHGEKGRRGQFIRRVEPGSPAEAAALRAGDRLVEVNGVNVEGETHHQVVQRIKAVEGQTRLLVVDQETD |  |  |  |  |  |  |  |  | > 1000 | 38.6 | > 5000 | 31.7 | > 5000 | 516 | 806 | 496 | 245 | 1.1 |
| NHERF2 PDZ2 (protein) LRPRLCHLRKGPQGYGFNLHSDKSRPGQYIRSVDPGSPAARSGLRAQDRLIEVNGQNVEGLRHAEVVASIKAREDEARLLVVDPETD |  |  |  |  |  |  |  |  | > 1000 | 19.8 | > 3000 | 10 | > 5000 | 433 | 109 | 246 | 166 | 0.1 |
| NHERF1 PDZ1 (protein) LPRLCCLEKGPNGYGFHLHGEKGKLGQYIRLVEPGSPAEKAGLLAGDRLVEVNGENVEKETHQQVVSRIRAALNAVRLLVVDPETDE |  |  |  |  |  |  |  |  | > 1000 | 24.5 | > 5000 | 19.3 | > 5000 | > 5000 | 914 | 430 | 245 | 0.45 |
| NHERF1 PDZ2 (protein) RPRLCTMKKGPSGYGFNLHSDKSKPGQFIRSVDPDSPAEASGLRAQDRIVEVNGVCMEGKQHGDVVSAIRAGGDETKLLVVDRETDE |  |  |  |  |  |  |  |  | > 1000 | 130 | > 5000 | 50.2 | > 5000 | > 5000 | 1700 | > 5000 | 2400 | 1.9 |

— PMC3037833 (Angewandte Chemie (International ed. in English), 2010)
